Results from publication PMC3600088 (Journal of medicinal chemistry, 2013).
Entries after “also recorded” stand apart in the source; their conditions may differ. Like-named read-outs stand apart in the source and are kept apart here.

Tests used:
[1] = system: angiogenesis; conditions: therapeutic concentrations; cited from earlier work
[2] = system: angiogenesis; conditions: cited from earlier work
[3] = system: Caco-2 monolayers; conditions: cited from earlier work
[4] = cited from earlier work
[5] = target: T1, CMG2 (Homo sapiens, UniProt P58335, C175A/R40C); test: CMG2-Protective antigen; type: binding; conditions: for inhibitory activity in CMG2 FRET assay: concentrations up to 300 μM
T1 sequence (P58335 40-217 R40C/C175A): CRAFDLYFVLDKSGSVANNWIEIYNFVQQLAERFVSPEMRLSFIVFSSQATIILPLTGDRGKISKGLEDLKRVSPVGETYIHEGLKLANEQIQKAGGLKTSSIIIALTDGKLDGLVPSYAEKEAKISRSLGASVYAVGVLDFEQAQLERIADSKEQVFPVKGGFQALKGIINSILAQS

[6] = target: H+, K+, ATPase; conditions: cited from earlier work
[7] = IP and orally at doses up to 30 mg/kg/day; cited from earlier work
[8] = system: DNA polymerases; conditions: certain DNA polymerases; cited from earlier work
[9] = system: human dermal microvascular endothelial cells (HMVEC-d); test: Endothelial cell migration assay; type: cell-based; conditions: ex vivo endothelial cell migration assay
In short: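 HMVEC-d kept in EGM-2 and used before passage 7, resuspended in EBM with 0.1% BSA. 20,000 cells were placed on fibronectin-coated 8.0 μm-pore polycarbonate transwell inserts over full-serum (5%) medium with or without test compound, and left to migrate 4 h. Top-side cells were removed, membranes fixed and Diff-Quick stained, and 4 10X fields counted. Counts were normalized to no-treatment control, with IC50 from a binding-isotherm fit. Two experiments, n=3 each.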

[10] = system: HMVEC-d cells; test: Endothelial cell proliferation assay; type: cell-based, human; conditions: at doses that inhibited migration, 24 and 72 hours
[11] = system: bFGF-driven angiogenesis; test: Mouse corneal micropocket assay; type: in vivo, C57BL/6J mice; conditions: mice
In short: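 Pellets with 80 ng bFGF were implanted in C57BL/6J corneas, five mice per group. Test compound was given daily by oral gavage at 20 mg/kg in 5% ethanol, or IP at 10 mg/kg/day in 2.5% DMSO, 5% Cremophor EL, 5% Tween-80, 7.5% N-methyl-2-pyrrolidone, 0.9% NaCl. Controls received vehicle. Dosing began at implantation, and vascular area was measured by slit lamp on postoperative day 5 (~10 eyes/group, t-test).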

[12] = cited from earlier work; remark: listed apart in the source

Molecule: COc1ccc2[nH]c([S+]([O-])Cc3ncc(C)c(OC)c3C)nc2c1 (centres unmarked) [omeprazole]
- inhibition of angiogenesis [1]: fails to inhibit angiogenesis

Molecule: O=C(OC[C@H]1O[C@@H](OC(=O)c2cc(O)c(O)c(O)c2)[C@H](OC(=O)c2cc(O)c(O)c(O)c2)[C@@H](OC(=O)c2cc(O)c(O)c(O)c2)[C@@H]1OC(=O)c1cc(O)c(O)c(O)c1)c1cc(O)c(O)c(O)c1 [PGG, 1,2,3,4,6-penta-O-galloyl-β-D-glucopyranose]
- dose at which antiangiogenic activity has been evoked [2]: 4 mg/kg
- nature of transport [3]: saturable
- plasma concentrations ([4]; intraperitoneal administration): single-digit micromolar
- plasma concentrations ([4]; oral administration): submicromolar
- circulating concentrations ([4]; oral dose of 80 mg/kg, experimental animals): < 1 µM
- activity of HPLC fractions in the FRET assay ([5]; fractions of the "tannic acid" sample): active
- IC50 (in words) ([5]; in vitro FRET binding assay): submicromolar
- IC50 (in words) [6]: submicromolar
- ill effects [7]: without ill effects
- IC50 (in words) [8]: submicromolar
- IC50 of endothelial cell migration (in words) [9]: submicromolar
- cytotoxic or cytostatic effects [10]: no cytotoxic or cytostatic effects
- inhibition of bFGF-driven angiogenesis ([11]; 10 mg/kg IP, 80 ng bFGF pellet): significantly inhibited
- inhibition of bFGF-driven angiogenesis (vessel area) ([11]; 20 mg/kg/day by oral gavage, 80 ng bFGF pellet, day 5): significantly inhibited; also recorded: statistically significant
- signs of toxicity (weight loss, hunched posture, behavioral abnormalities) ([11]; 10 mg/kg IP or 20 mg/kg/day oral): no obvious signs of toxicity

Molecule: COC(=O)c1cc(O)c(O)c(O)c1 [Methyl Gallate]
- inhibitory activity in CMG2 FRET assay [5]: None of these compounds exhibited any inhibitory activity

Molecule: CCCOC(=O)c1cc(O)c(O)c(O)c1 [Propyl Gallate]
- inhibitory activity in CMG2 FRET assay [5]: None of these compounds exhibited any inhibitory activity

Molecule: Protocatechillic acid
- IC50 [5]: > 300 µM

Molecule: O=C(OC[C@H]1O[C@@H](OC(=O)c2cc(O)c(O)c(OC(=O)c3cc(O)c(O)c(O)c3)c2)[C@H](OC(=O)c2cc(O)c(O)c(OC(=O)c3cc(O)c(O)c(O)c3)c2)[C@@H](OC(=O)c2cc(O)c(O)c(OC(=O)c3cc(O)c(O)c(O)c3)c2)[C@@H]1OC(=O)c1cc(O)c(O)c(OC(=O)c2cc(O)c(O)c(O)c2)c1)c1cc(O)c(O)c(OC(=O)c2cc(O)c(O)c(O)c2)c1 [Tannic acid]
- toxicity upon administration in mice [12]: toxic effects
